In ChEMBL document CHEMBL1134765, “Synthesis of 4-alkoxy-2-phenylquinoline derivatives as potent antiplatelet agents” (Bioorg Med Chem Lett, 2001) one finds Aggregation and IC50 data, which are given here for 16 compounds.

Common to all, as to assay type: functional
The species entered for assay [1] is Homo sapiens. Nature of the assay: In vitro inhibitory activity of compound 0.2 (ug/ml) on platelet aggregation induced by collagen. In a few lines:
(§1)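 Platelets were preincubated with test sample or 0.5% DMSO vehicle at 37 °C for 1 min. Aggregation was then triggered by one inducer: thrombin 0.1 U/mL, arachidonic acid 100, collagen 10, or PAF 2 ng/mL. Read-out was percent aggregation, reported as mean±SE with n=3–6.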

Assay [2] is filed under the species Homo sapiens. The assay can be described thus: In vitro inhibitory activity of control on platelet aggregation induced by collagen. The gist of the method:
as §1

The species entered for assay [3] is Homo sapiens. The assay can be described thus: In vitro inhibitory activity of control on platelet aggregation induced by thrombin. The gist of the method: as §1
Assay [4] is filed under the species Homo sapiens. The assay can be described thus: In vitro inhibitory activity of compound 10 (ug/ml) on platelet aggregation induced by collagen. The gist of the method: as §1
The species entered for assay [5] is Homo sapiens. Nature of the assay: In vitro inhibitory activity of compound 100 (ug/ml) on platelet aggregation induced by thrombin. In a few lines: as §1
Assay [6] is filed under the species Homo sapiens. The assay can be described thus: In vitro inhibitory activity of compound 100 (ug/ml) on platelet aggregation induced by PAF. The gist of the method:
as §1

Assay [7] is filed under the species Homo sapiens. Nature of the assay: In vitro inhibitory activity of compound 2 (ug/ml) on platelet aggregation induced by collagen. The gist of the method:
as §1

For assay [8], the species on record is Homo sapiens. Nature of the assay: In vitro inhibitory activity on platelet aggregation induced by arachidonic acid (AA). In a few lines:
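Platelets were preincubated 1 min at 37 °C with test sample or 0.5% DMSO. Aggregation was then triggered with arachidonic acid 100. Aspirin and indomethacin served as positive controls.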

Assay [9] is filed under the species Homo sapiens. The assay can be described thus: In vitro inhibitory activity of compound on platelet aggregation induced by collagen. The gist of the method:
as §1

For assay [10], the species on record is Homo sapiens. Nature of the assay: In vitro inhibitory activity of compound 1 (ug/ml) on platelet aggregation induced by AA. In a few lines: as §1
Assay [11] is filed under the species Homo sapiens. The assay can be described thus: In vitro inhibitory activity of compound 100 (ug/ml) on platelet aggregation induced by AA. The gist of the method: as §1
Assay [12] is filed under the species Homo sapiens. Nature of the assay: In vitro inhibitory activity of compound 0.5 (ug/ml) on platelet aggregation induced by collagen. In a few lines:
as §1

The species named for assay [13] is Homo sapiens. The assay can be described thus: In vitro inhibitory activity of compound 1 (ug/ml) on platelet aggregation induced by collagen. In a few lines: as §1
For assay [14], the species on record is Homo sapiens. Nature of the assay: In vitro inhibitory activity of compound 0.1 (ug/ml) on platelet aggregation induced by collagen. In a few lines: as §1
The species named for assay [15] is Homo sapiens. The assay can be described thus: In vitro inhibitory activity of compound 0.5 (ug/ml) on platelet aggregation induced by AA. The gist of the method:
as §1

The species entered for assay [16] is Homo sapiens. The assay can be described thus: In vitro inhibitory activity of control on platelet aggregation induced by AA. The gist of the method: as §1
The species named for assay [17] is Homo sapiens. The assay can be described thus: In vitro inhibitory activity of compound 5 (ug/ml) on platelet aggregation induced by AA. The gist of the method:
as §1

Assay [18] is filed under the species Homo sapiens. Nature of the assay: In vitro inhibitory activity of control on platelet aggregation induced by PAF. The gist of the method:
as §1

The species entered for assay [19] is Homo sapiens. The assay can be described thus: In vitro inhibitory activity of compound 0.2 (ug/ml) on platelet aggregation induced by AA. The gist of the method:
as §1

The species entered for assay [20] is Homo sapiens. Nature of the assay: In vitro inhibitory activity of compound 100 (ug/ml) on platelet aggregation induced by collagen. The gist of the method: as §1
For assay [21], the species on record is Homo sapiens. The assay can be described thus: In vitro inhibitory activity of compound 5 (ug/ml) on platelet aggregation induced by collagen. In a few lines: as §1
The species entered for assay [22] is Homo sapiens. The assay can be described thus: In vitro inhibitory activity of compound 2 (ug/ml) on platelet aggregation induced by AA. The gist of the method:
as §1

The species named for assay [23] is Homo sapiens. Nature of the assay: In vitro inhibitory activity of compound 20 (ug/ml) on platelet aggregation induced by PAF. The gist of the method:
as §1

For assay [24], the species on record is Homo sapiens. Nature of the assay: In vitro inhibitory activity of compound 0.1 (ug/ml) on platelet aggregation induced by AA. In a few lines: as §1
Assay [25] is filed under the species Homo sapiens. The assay can be described thus: In vitro inhibitory activity of compound 50 (ug/ml) on platelet aggregation induced by PAF. The gist of the method: as §1
For assay [26], the species on record is Homo sapiens. Nature of the assay: Potent antiplatelet activity was evaluated.

A word on the IC50: it is the point on the concentration scale where inhibition reaches its midpoint. For `CCOc1cc(-c2ccccc2)nc2ccccc12`, the Aggregation is 78.5% in the assay filed under Homo sapiens [1]; 89.2% in the assay filed under Homo sapiens [2]; 92.5% in the assay listed under Homo sapiens [3]; 5.9% in the assay filed under Homo sapiens [4]; 80% in the assay listed under Homo sapiens [5]; 63.8% in the assay listed under Homo sapiens [6]. The Aggregation in the assay listed under Homo sapiens [7] is 28.4%; in the assay filed under Homo sapiens [10] it was 4.3%; in the assay listed under Homo sapiens [11] it was 0%; in the assay listed under Homo sapiens [12], 43.5%; in the assay listed under Homo sapiens [13], 36.3%; in the assay filed under Homo sapiens [14], 85.9%. Also, the Aggregation in the assay listed under Homo sapiens [15] came to 23.1%; in the assay filed under Homo sapiens [16], 90.9%; in the assay filed under Homo sapiens [17], 0%; in the assay listed under Homo sapiens [18], 92%; in the assay filed under Homo sapiens [19] it was 86.4%; in the assay listed under Homo sapiens [20], 0%. Also, the Aggregation in the assay listed under Homo sapiens [21] was 15.9%; in the assay listed under Homo sapiens [22] it was 1.7%. Besides, the values for the 50% inhibitory concentration (IC50) in the assay listed under Homo sapiens [8] and in the assay filed under Homo sapiens [9] were 2010 nM and 3610 nM, respectively.

For the compound `COc1cc(-c2ccccc2)nc2ccccc12`, the Aggregation is recorded as 89.2% in the assay listed under Homo sapiens [2]; 92.5% in the assay filed under Homo sapiens [3]; 87.2% in the assay filed under Homo sapiens [23]; 56.8% in the assay listed under Homo sapiens [5]; 0% in the assay listed under Homo sapiens [6]; 9.4% in the assay filed under Homo sapiens [7]. Further, the Aggregation in the assay filed under Homo sapiens [10] was 9.3%; in the assay filed under Homo sapiens [11], 0%; in the assay filed under Homo sapiens [24], 90.8%; in the assay filed under Homo sapiens [13], 18.5%; in the assay filed under Homo sapiens [15], 53.4%; in the assay filed under Homo sapiens [16], 90.9%. Moreover, the Aggregation was 65.8% in the assay listed under Homo sapiens [25]; 92% in the assay listed under Homo sapiens [18]; 86% in the assay filed under Homo sapiens [19]; 0% in the assay filed under Homo sapiens [20]; 0% in the assay listed under Homo sapiens [21]; 0% in the assay listed under Homo sapiens [22]. The 50% inhibitory concentration (IC50) was 2130 nM in the assay filed under Homo sapiens [8] and 1700 nM in the assay listed under Homo sapiens [9].

Compound `CCOC(=O)CCCOc1cc(-c2ccccc2)nc2cccc(CC)c12` showed an IC50 in the assay listed under Homo sapiens [8] of 1540 nM.

For the compound `CCOC(=O)CCCCOc1cc(-c2ccccc2)nc2cccc(CC)c12`, in the assay filed under Homo sapiens [8], the half-inhibitory concentration (IC50) came to 530 nM.

In the case of `CCc1cccc2nc(-c3ccccc3)cc(O)c12`, in the assay listed under Homo sapiens [26], the midpoint of inhibition, the IC50, lay at 150 nM.

In the assay filed under Homo sapiens [8], `CCc1cccc2nc(-c3ccccc3)cc(OC)c12` gave an IC50 of 80 nM.

Take `O=C(O)COc1cc(-c2ccccc2)nc2ccccc12`: in the assay listed under Homo sapiens [8], the half-maximal inhibitory concentration (IC50) came to 35600 nM.

In turn, `CCOc1cc(-c2ccccc2)nc2cc(CC)ccc12` displayed an IC50 in the assay filed under Homo sapiens [8] of 3970 nM.

Turning to `CCNC(=O)COc1cc(-c2ccccc2)nc2cccc(CC)c12`, half-maximal inhibition in the assay listed under Homo sapiens [8] (IC50) required 600 nM.

Take `CCc1cccc2c1c(=O)cc(-c1ccccc1)n2C`: in the assay filed under Homo sapiens [8], inhibition was half-maximal at 30000 nM (IC50).

With `CCOC(=O)COc1cc(-c2ccccc2)nc2ccccc12`, the IC50 in the assay listed under Homo sapiens [8] was 13900 nM.

In the assay listed under Homo sapiens [8], `CCOC(=O)COc1cc(-c2ccccc2)nc2cccc(CC)c12` gave an IC50 of 780 nM.

For the compound `CCOc1cc(-c2ccccc2)nc2cccc(CC)c12`, the IC50 in the assay filed under Homo sapiens [8] was determined as 140 nM.

In the case of `CCc1cccc2nc(-c3ccccc3)cc(OCC(=O)NC)c12`, in the assay filed under Homo sapiens [8], the half-inhibitory concentration (IC50) was 1880 nM.

Regarding `CC(=O)Oc1ccccc1C(=O)O` [ASPIRIN], the IC50 in the assay listed under Homo sapiens [8] came to 20000 nM.

In the assay listed under Homo sapiens [8], `COc1ccc2c(c1)c(CC(=O)O)c(C)n2C(=O)c1ccc(Cl)cc1` [INDOMETHACIN] registered an IC50 of 250 nM.
